Measurements as given in ChEMBL document CHEMBL3627646, “Synthesis and biological activity of amino acid derivatives of avarone and its model compound” (Bioorg Med Chem, 2015).
Values after ≈ are worked out from the molar mass of the structure shown. Active and inactive are the calls of the source. The calls are words filed in the database; no cut-off is given here.

Assays:
HeLa [1] = test: Cytotoxicity against human HeLa cells assessed as cell survival after 72 hrs by MTT assay; assay type: functional, cell-based
Summary of the method: (§1)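 Cells seeded (HeLa 2000, MDA-MB-453 3000, others 5000 per well), treated 24 h later (K562 after 2 h). Five double-diluted final concentrations, 200–12.5 μM, from 10 mM DMSO stocks, in RPMI-1640 with 10% FBS, pH 7.2, 72 h. MTT 4 h at 37 °C, SDS added, A570 read next day. Survival relative to medium control; IC50 from survival curves; triplicate; cisplatin positive control.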

A549 = test: Cytotoxicity against human A549 cells assessed as cell survival after 72 hrs by MTT assay; assay type: functional, cell-based; details: A549, 72 h; summary of the method: as §1
[2] = Cytotoxicity against human Fem-X cells assessed as cell survival after 72 hrs by MTT assay; assay type: functional, cell-based; summary of the method: as §1
K562 = test: Cytotoxicity against human K562 cells assessed as cell survival after 72 hrs by MTT assay; assay type: functional, cell-based; details: K562, 72 h; summary of the method: as §1
MDA-MB-453 = test: Cytotoxicity against human MDA-MB-453 cells assessed as cell survival after 72 hrs by MTT assay; assay type: functional, cell-based; details: MDA-MB-453, 72 h; summary of the method: as §1
MRC5 = test: Cytotoxicity against human MRC5 cells assessed as cell survival after 72 hrs by MTT assay; assay type: cell-based; details: MRC5, 72 h; summary of the method: as §1
HeLa [3] = test: Cell cycle arrest in human HeLa cells assessed as accumulation at G2/M phase at IC50 after 24 hrs using propidium iodide staining by cytofluorometric analysis; assay type: functional, cell-based
Summary of the method: (§2)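 Trypsinized, fixed in ice-cold 70% ethanol then held at −20 °C at least one week. Treated with RNase 100 µg/mL at 37 °C 30 min, stained with PI 40 µg/mL at least 30 min. Flow cytometry on ≥10,000 cells.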

HeLa [4] = test: Cell cycle arrest in human HeLa cells assessed as accumulation at G2/M phase at 2 time IC50 after 24 hrs using propidium iodide staining by cytofluorometric analysis; assay type: functional, cell-based; summary of the method: as §2
Staphylococcus aureus = test: Antibacterial activity against Staphylococcus aureus ATCC 6538 after 24 hrs by microbroth double dilution method; assay type: functional; details: ATCC 6538, 24 h
Summary of the method: (§3)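 Microbroth double dilution in Mueller Hinton broth; compound stock 10 mg/mL in DMSO serially halved across rows. Wells inoculated with 10 μL culture at 10^6 cells/mL, incubated 37 °C for 24 h. Amikacin row as positive control, DMSO row as negative control. MIC taken as lowest concentration inhibiting bacterial growth.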

Kocuria rhizophila = test: Antibacterial activity against Kocuria rhizophila ATCC 9341 after 24 hrs by microbroth double dilution method; assay type: functional; details: ATCC 9341, 24 h; summary of the method: as §3
Bacillus subtilis = test: Antibacterial activity against Bacillus subtilis ATCC 6633 after 24 hrs by microbroth double dilution method; assay type: functional; details: ATCC 6633, 24 h; summary of the method: as §3
Micrococcus luteus = test: Antibacterial activity against Micrococcus luteus ATCC 4698 after 24 hrs by microbroth double dilution method; assay type: functional; details: ATCC 4698, 24 h; summary of the method: as §3
Micrococcus flavus = test: Antibacterial activity against Micrococcus flavus ATCC 10240 after 24 hrs by microbroth double dilution method; assay type: functional; details: ATCC 10240, 24 h; summary of the method: as §3
Clostridium sporogenes = test: Antibacterial activity against Clostridium sporogenes ATCC 19404 after 24 hrs by microbroth double dilution method; assay type: functional; details: ATCC 19404, 24 h; summary of the method: as §3
Escherichia coli = test: Antibacterial activity against Escherichia coli ATCC 25922 after 24 hrs by microbroth double dilution method; assay type: functional; details: ATCC 25922, 24 h; summary of the method: as §3
Proteus hauseri = test: Antibacterial activity against Proteus hauseri ATCC 13315 after 24 hrs by microbroth double dilution method; assay type: functional; details: ATCC 13315, 24 h; summary of the method: as §3
Salmonella enterica = test: Antibacterial activity against Salmonella enterica ATCC 13076 after 24 hrs by microbroth double dilution method; assay type: functional; details: ATCC 13076, 24 h; summary of the method: as §3
Pseudomonas aeruginosa = test: Antibacterial activity against Pseudomonas aeruginosa ATCC 9027 after 24 hrs by microbroth double dilution method; assay type: functional; details: ATCC 9027, 24 h; summary of the method: as §3
Candida albicans = test: Antifungal activity against Candida albicans ATCC 10231 after 24 hrs by microbroth double dilution method; assay type: functional
Saccharomyces cerevisiae = test: Antifungal activity against Saccharomyces cerevisiae ATCC 9763 after 24 hrs by microbroth double dilution method; assay type: functional
Aspergillus brasiliensis = test: Antifungal activity against Aspergillus brasiliensis ATCC 16404 after 24 hrs by microbroth double dilution method; assay type: functional
Artemia salina = test: Cytotoxicity in Brine shrimp assessed as nauplii mortality after 24 hrs; assay type: organism-based; details: in vivo
Summary of the method: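 Artemia salina eggs hatched in aerated tap water with dried yeast at 18–20 °C under illumination for 48 h, and freshly hatched nauplii were used. Compounds in DMSO (0.01–1 mg) were added to 950 µL artificial seawater containing 10–20 nauplii, with 5% final DMSO. After 24 h under illumination at room temperature, dead and surviving nauplii were counted and statistically analysed.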

SMILES	IC50 (HeLa [1]) [µM]	IC50 (A549) [µM]	IC50 [2] [µM]	IC50 (K562) [µM]	IC50 (MDA-MB-453) [µM]	IC50 (MRC5) [µM]	MIC (Staphylococcus aureus) [µM]	MIC (Kocuria rhizophila) [µM]	MIC (Bacillus subtilis) [µM]	MIC (Micrococcus luteus) [µM]	MIC (Micrococcus flavus) [µM]	MIC (Clostridium sporogenes) [µM]	MIC (Escherichia coli) [µM]	MIC (Proteus hauseri) [µM]	MIC (Salmonella enterica) [µM]	MIC (Pseudomonas aeruginosa) [µM]	MIC (Candida albicans; ATCC 10231, 24 h) [µM]	MIC (Saccharomyces cerevisiae; ATCC 9763, 24 h) [µM]	MIC (Aspergillus brasiliensis; ATCC 16404, 24 h) [µM]	LC50 (Artemia salina) [ppm]	further results
CSCC[C@H](NC1=CC(=O)C=C(C[C@]2(C)[C@@H](C)CC[C@]3(C)C(C)=CCC[C@@H]23)C1=O)C(=O)O	13.9	47.3	19.4	13.6	25.6	> 200	42.4 (≈ 19.5 µg/mL)	1360 (≈ 625 µg/mL)	170 (≈ 77.9 µg/mL)	42.4 (≈ 19.5 µg/mL)	170 (≈ 77.9 µg/mL)	170 (≈ 77.9 µg/mL)	42.4 (≈ 19.5 µg/mL)	341 (≈ 157 µg/mL)	170 (≈ 77.9 µg/mL)	170 (≈ 77.9 µg/mL)	< 2.67	87.8 (≈ 40.3 µg/mL)	341 (≈ 157 µg/mL)	147.7	Activity (HeLa [3]): Active; Activity (HeLa [4]): Active
CC1=CCC[C@H]2[C@](C)(CC3=CC(=O)C(N4CCC[C@H]4C(=O)O)=CC3=O)[C@@H](C)CC[C@]12C	36.2	49.2	39.6	35.4	60.6	96	91.5 (≈ 39 µg/mL)	735 (≈ 313 µg/mL)	183 (≈ 77.9 µg/mL)	91.5 (≈ 39 µg/mL)	183 (≈ 77.9 µg/mL)	369 (≈ 157 µg/mL)	91.5 (≈ 39 µg/mL)	183 (≈ 77.9 µg/mL)	183 (≈ 77.9 µg/mL)	183 (≈ 77.9 µg/mL)	23 (≈ 9.79 µg/mL)	45.8 (≈ 19.5 µg/mL)	735 (≈ 313 µg/mL)	706.6	
CC(C)C[C@H](NC1=CC(=O)C=C(C(C)(C)C)C1=O)C(=O)O	57.2	97.9	39.4	76.5	84.9	> 200	266 (≈ 78 µg/mL)	2130 (≈ 625 µg/mL)	2130 (≈ 625 µg/mL)	266 (≈ 78 µg/mL)	2130 (≈ 625 µg/mL)	2130 (≈ 625 µg/mL)	266 (≈ 78 µg/mL)	2130 (≈ 625 µg/mL)	2130 (≈ 625 µg/mL)	4260 (≈ 1250 µg/mL)	536 (≈ 157 µg/mL)	133 (≈ 39 µg/mL)	1070 (≈ 313 µg/mL)	104.8	
CC(C)(C)C1=CC(=O)C=C(NCC(=O)O)C1=O	132	> 200	34.3	85	171	> 200	662 (≈ 157 µg/mL)	2640 (≈ 626 µg/mL)	1320 (≈ 313 µg/mL)	662 (≈ 157 µg/mL)	2640 (≈ 626 µg/mL)	2640 (≈ 626 µg/mL)	662 (≈ 157 µg/mL)	2640 (≈ 626 µg/mL)	2640 (≈ 626 µg/mL)	662 (≈ 157 µg/mL)	662 (≈ 157 µg/mL)	662 (≈ 157 µg/mL)	2640 (≈ 626 µg/mL)	197.4	
CC(C)(C)C1=CC(=O)C=C(NCCC(=O)O)C1=O	47.1	171	28.4	67	94.1	> 200	625 (≈ 157 µg/mL)	2490 (≈ 625 µg/mL)	2490 (≈ 625 µg/mL)	1250 (≈ 313 µg/mL)	2490 (≈ 625 µg/mL)	1250 (≈ 313 µg/mL)	1250 (≈ 313 µg/mL)	2490 (≈ 625 µg/mL)	2490 (≈ 625 µg/mL)	2490 (≈ 625 µg/mL)	626 (≈ 157 µg/mL)	311 (≈ 78.1 µg/mL)	2490 (≈ 626 µg/mL)	833.2	
C[C@H](NC1=CC(=O)C=C(C(C)(C)C)C1=O)C(=O)O	89.1	> 200	20.1	77.6	112	> 200	1250 (≈ 313 µg/mL)	4980 (≈ 1250 µg/mL)	2490 (≈ 626 µg/mL)	1250 (≈ 313 µg/mL)	2490 (≈ 626 µg/mL)	2490 (≈ 626 µg/mL)	1250 (≈ 313 µg/mL)	4980 (≈ 1250 µg/mL)	2490 (≈ 626 µg/mL)	2490 (≈ 626 µg/mL)	626 (≈ 157 µg/mL)	626 (≈ 157 µg/mL)	1240 (≈ 312 µg/mL)	393.8	
CC(C)(C)C1=CC(=O)C(N2CCC[C@H]2C(=O)O)=CC1=O	44.9	186	87.3	49.2	67.2	> 200	567 (≈ 157 µg/mL)	2260 (≈ 626 µg/mL)	1130 (≈ 313 µg/mL)	567 (≈ 157 µg/mL)	2260 (≈ 626 µg/mL)	2260 (≈ 626 µg/mL)	567 (≈ 157 µg/mL)	2260 (≈ 626 µg/mL)	2260 (≈ 626 µg/mL)	2260 (≈ 626 µg/mL)	567 (≈ 157 µg/mL)	567 (≈ 157 µg/mL)	2260 (≈ 626 µg/mL)	883.4	
CC1=CCC[C@H]2[C@](C)(CC3=CC(=O)C=C(N[C@@H](C)C(=O)O)C3=O)[C@@H](C)CC[C@]12C	11.7	54.3	10.3	15.8	14.7	157	49.1 (≈ 19.6 µg/mL)	1570 (≈ 626 µg/mL)	195 (≈ 78.1 µg/mL)	97.7 (≈ 39.1 µg/mL)	195 (≈ 78.1 µg/mL)	195 (≈ 77.9 µg/mL)	49.1 (≈ 19.6 µg/mL)	393 (≈ 157 µg/mL)	195 (≈ 78.1 µg/mL)	195 (≈ 78.1 µg/mL)	6.13 (≈ 2.45 µg/mL)	195 (≈ 77.9 µg/mL)	1560 (≈ 624 µg/mL)	129.4	
CSCC[C@H](NC1=CC(=O)C=C(C(C)(C)C)C1=O)C(=O)O	77.4	> 200	34.8	88.5	151	> 200	1010 (≈ 313 µg/mL)	2010 (≈ 626 µg/mL)	2010 (≈ 626 µg/mL)	505 (≈ 157 µg/mL)	2010 (≈ 626 µg/mL)	2010 (≈ 626 µg/mL)	1010 (≈ 313 µg/mL)	2010 (≈ 626 µg/mL)	2010 (≈ 626 µg/mL)	2010 (≈ 626 µg/mL)	505 (≈ 157 µg/mL)	505 (≈ 157 µg/mL)	2010 (≈ 626 µg/mL)	360.2	
CC1=CCC[C@H]2[C@](C)(CC3=CC(=O)C=C(N[C@@H](Cc4ccccc4)C(=O)O)C3=O)[C@@H](C)CC[C@]12C	14.6	40.1	17.3	20.5	16.6	> 200	10.3 (≈ 4.91 µg/mL)	331 (≈ 157 µg/mL)	20.6 (≈ 9.81 µg/mL)	10.3 (≈ 4.91 µg/mL)	82.1 (≈ 39.1 µg/mL)	82.1 (≈ 39.1 µg/mL)	10.3 (≈ 4.91 µg/mL)	82.1 (≈ 39.1 µg/mL)	20.6 (≈ 9.81 µg/mL)	20.6 (≈ 9.81 µg/mL)	164 (≈ 78.1 µg/mL)	10.3 (≈ 4.91 µg/mL)	1320 (≈ 626 µg/mL)	96.7	
CC1=CCC[C@H]2[C@](C)(CC3=CC(=O)C=CC3=O)[C@@H](C)CC[C@]12C [AVARONE]	18.1	30	40.3	17.1	16.7	> 200	40.1 (≈ 12.5 µg/mL)	20 (≈ 6.26 µg/mL)	80.1 (≈ 25 µg/mL)	2000 (≈ 625 µg/mL)	20 (≈ 6.26 µg/mL)	20 (≈ 6.26 µg/mL)	441 (≈ 138 µg/mL)	27.6 (≈ 8.61 µg/mL)	55.1 (≈ 17.2 µg/mL)	13.8 (≈ 4.31 µg/mL)				170	MIC (Candida albicans): inactive; MIC (Saccharomyces cerevisiae): inactive; MIC (Aspergillus brasiliensis): inactive
